Source: PubChem
Only some compounds are listed: those with a hit (about 4.8% of all), similar ones and a draw of the others.
Beta cell apopt – beta cell apoptosis inhibition; INS-1E cytokine-induced death, ATP luminescence, 48 h; percent of positive-control rescue, neutral wells zero; protection from apoptosis, % (test concentration not listed); 300,000 tested, 0.8% active;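 active means Every replicate reaches about 75%, or at least half do and their mean reaches it too, limit read from the data; inconclusive means At least half of replicates reach the limit but their mean does not; inactive means Under half of replicates reach the limit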;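 further: 0% = cytokine-treated negative control wells and 100% = positive control rescue; higher means more ATP so stronger rescue from cytokine killing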
CSC inhib – blocks cancer stem cells | cancer stem cell-like cells viability, luminescence | inhibition, % at 7.5 µM | 300,000 tested, 1.1% active | AID 2717; in the data active means inhibition above about 75%; inconclusive means no clear call, values can overlap the other calls; tested in HMLE shEcad cells
UPR XBP1 act – adaptive UPR (XBP1) activation; AID 463104; 330,000 tested, 0.33% active; CHO-XBP1 luciferase reporter, IRE1-XBP1 UPR activation, luminescence; percent of tunicamycin response, DMSO as zero; activation, % at 20 µM;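 active means versus positive control, 20 µM dose yields 30% or more activation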;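 further: 100% = tunicamycin at 10 µg/mL and 0% = DMSO only wells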
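Material: CHO cell line with stable XBP1 luciferase reporter; schedule: 16-18 h cell attachment at 37 °C, then 6 h compound exposure; signal: glow luminescence from Steady-Glo reagent; medium: serum-containing F12 medium, 10% FBS; benchmarks: tunicamycin 10 µg/mL and vehicle-only wells; read-out: percent activation relative to tunicamycin reference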
SKKanGAS inh – SKKanGAS growth inhibition | inhibition, % at 7.5 µM | S. pyogenes SKKanGAS, kanamycin growth, BacTiter-Glo, 6 h | 300,000 tested, 1.3% active;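 active means mean replicate score, as percent of positive control median, at least 50; inconclusive means mean below 50 but one replicate at or above 50; inactive means mean and every replicate below 50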;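 further: strain carries kanamycin resistance gene driven by streptokinase promoter and grows in 40 µg/ml kanamycin; loss of luminescence reflects streptokinase promoter inhibition or plain growth inhibition; 0% = median of DMSO wells and 100% = positive control at its reference dose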
Mdm2 MdmX PPI – human Mdm2/MdmX binding inhibition; 330,000 tested, 3% active; SaOS-2 split-luciferase Mdm2/MdmX complementation, luminescence; inhibition, % at 8 µM; AID 485346;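 active means inhibition of at least 50% at 8 µM in the primary screen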
CHOP UPR activ – activators of apoptotic arm of unfolded protein response (CHOP). CHO-CHOP luciferase reporter, UPR activation, luminescence; percent of tunicamycin response over DMSO baseline. 330,000 tested, 0.34% active. activation, % at 10 µM;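 active means at 10 µM dose, activation of 40% or more, normalized to positive control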;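 further: 100% = tunicamycin at 10 µg/mL and 0% = DMSO alone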
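measured by = luciferase luminescence | assay system = CHO-CHOP cells, stable luciferase reporter of PERK-eIF2a-CHOP signalling | amount = 500 reporter cells seeded per well | timing = 6 h compound exposure at 37 °C after overnight seeding | controls = positive tunicamycin 10 µg/mL, negative DMSO alone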
Mdm2 MdmX conf – human Mdm2/MdmX binding inhibition, confirmed; shares compounds with Mdm2 MdmX PPI; luminescent assay; inhibition, % at 8 µM; 10,000 tested, 55% active; AID 489028; in the data active means inhibition above about 40%
FLuc counter – full-length luciferase inhibition in Mdm2/MdmX counter-screen; SaOS-2 full-length luciferase counterscreen, luminescence; shares compounds with Mdm2 MdmX PPI; inhibition, % at 8 µM; 6,200 tested, 77% active;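 active means mean inhibition at 8 µM reaching about 37%, which flags the compound as non-specific, limit read from the data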;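 further: p53-null SaOS-2 cells with luciferase driven by a doxycycline-inducible promoter; compound on cells about two nights before reading with doxycycline added after day one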
* = called active by the depositor; ? = inconclusive; nt = not tested or not shown.

SMILES | Beta cell apopt | CSC inhib | UPR XBP1 act | SKKanGAS inh | Mdm2 MdmX PPI | CHOP UPR activ | Mdm2 MdmX conf | FLuc counter
Cc1cc(C)cc(C(=O)NCCC(=O)N2CCC3(CC2)NCCc2[nH]cnc23)c1 | -3.9 | -13.8 | -4.6 | -3.1 | 7.3 | 0.3 | nt | nt
Cc1ccc(Cc2cnc(NC(=O)CN3CCOCC3)s2)cc1Cl | -0.5 | -0.1 | 0.3 | 14.3 | 1.7 | -1.2 | nt | nt
CN(C)c1ccc(CNCc2cccnc2)cc1 | -3.6 | -8.1 | -3.2 | -3.0 | 3.1 | -2.2 | nt | nt
O=C(c1ccccc1)C(CCC(CN1CCOCC1)C(=O)c1ccccc1)CN1CCOCC1 (stereo not drawn) | 94.6* | 31.2 | -7.0 | -7.6 | 94.9* | 27.9 | 64.5* | 50.5*
CC1CCCCN1c1ncnc(N)c1[N+](=O)[O-] (stereo not drawn) | -14.1 | nt | -2.4 | -8.4 | 36.6 | -1.4 | nt | nt
CCCc1cc(=O)n2[nH]c(C)c(-c3ccccc3)c2n1 | 12.6 | 2.3 | 4.2 | 6.2 | 23.6 | -3.3 | nt | nt
Cc1ccccc1-c1nc(CN2CCC(C(=O)NCCC3=CCCCC3)CC2)c(C)o1 | 6.0 | -12.1 | -1.4 | -4.8 | 57.6* | 2.1 | 33.9 | 76.5*
C/C(=N\NC(=O)c1nnn(-c2nonc2N)c1CN(C)c1ccccc1)c1ccccc1O | 90.4* | 97.7* | -4.3 | 50.4* | 69.4* | -0.7 | 76.5* | 30.5
Cc1cc(N2CCOCC2)ccc1/C=C1\NC(=O)N(Cc2ccccc2F)C1=O | 8.2 | 10.8 | -0.9 | 0.2 | 71.1* | 0.8 | 10.0 | nt
COc1ccc(N2CCN(C(=O)CCc3ccc(S(=O)(=O)NC(C)(C)C)cc3)CC2)cc1 | 3.0 | 8.8 | -2.8 | -9.2 | -31.2 | 1.9 | nt | nt
CCS(=O)(=O)c1nc2ccccc2n1Cc1ccccc1Cl | -11.0 | -1.6 | 1.8 | -1.9 | 68.7* | -0.8 | 35.2 | nt
COC(=O)c1c(N)sc(C(=O)NCCc2ccccc2)c1C | 8.1 | 25.0 | -11.2 | 0.2 | 64.6* | -10.4 | 59.4* | 73.1*
COc1ccc(C(CCNCc2ccc(OC(C)C)cc2)C(C)C)cc1 (stereo not drawn) | 57.0 | 35.0 | -2.0 | -1.9 | 84.6* | -0.1 | 38.9 | 71.1*
Cc1cccc2c(C(=O)N3CCCCC3)cc(-c3ccccc3)nc12 | -1.0 | 44.6 | -1.7 | 3.7 | 3.2 | -1.1 | nt | nt
Cc1sc2ncnc(SCC(=O)N3CCC(c4noc5ccc(F)cc45)CC3)c2c1C | -6.1 | -6.5 | 1.8 | 23.3 | 21.8 | -0.4 | nt | nt
N#CC(c1ccc(Cl)cc1)c1ccc2c(C(F)(F)F)cc(C(F)(F)F)nc2n1 (stereo not drawn) | 124.3* | -13.3 | -6.7 | 38.4 | 99.3* | 25.3 | 95.5* | 24.0
Cc1ccc(C#N)c(SCc2nnc(-c3ccc(Cl)cc3)o2)n1 | 1.8 | 8.4 | -5.2 | -3.9 | 88.1* | -3.2 | 92.5* | 57.4*
O=C(Nc1ccc(N2CCN(c3ncccc3C(F)(F)F)CC2)nc1)c1cccs1 | 16.9 | 29.6 | 1.4 | 5.1 | 65.0* | 6.2 | 34.6 | nt
CC(C)c1nc(N2CCN(C(=O)c3ccco3)CC2)c(C#N)c2c1COC(C)(C)C2 | nt | -6.3 | -5.6 | 6.0 | 15.8 | 0.7 | nt | nt
CCOC(=O)C(C)(C)N(Cc1ccc(Cl)cc1)S(=O)(=O)c1ccc(Cl)c([N+](=O)[O-])c1 | -0.9 | 109.4* | 1.2 | 1.2 | 95.3* | 7.8 | 81.2* | 50.0*
COc1ccccc1Nc1nc(N)nc(CCl)n1 | -12.3 | -6.0 | 4.8 | -2.1 | 71.8* | 3.3 | 68.5* | 54.4*
CN(C)CCCNC(=O)C[C@H]1C[C@H](C(=O)N2CCCCC2)[C@@]2(CCc3ccccc3)c3[nH]c4cc(-c5ccco5)ccc4c3CCN2C1=O | nt | nt | 12.6 | nt | 59.3* | 2.8 | 52.5* | 44.5*
CCN(CC)S(=O)(=O)c1cccc(-n2c(O)c(C=Nc3ccccc3C(=O)O)c3ccccc3c2=O)c1 | -15.6 | 34.9 | 0.9 | 35.9 | 67.2* | 1.7 | 67.7* | 36.5*
NC(=O)C1CCN(C(=O)c2cccc(S(=O)(=O)N3CCCC3)c2)CC1 | nt | nt | -1.7 | nt | -6.9 | -0.4 | nt | nt
CC(=O)N1CCN(CC(=O)Nc2ccccc2Sc2ccc(Cl)cc2)CC1 | 5.6 | -11.5 | 0.3 | 7.5 | -4.8 | 0.2 | nt | nt
SMILES | Beta cell apopt | CSC inhib | UPR XBP1 act | SKKanGAS inh | Mdm2 MdmX PPI | CHOP UPR activ | Mdm2 MdmX conf | FLuc counter
O=C(C[C@H]1C[C@H](C(=O)N2CCOCC2)[C@@]2(CCC3CCCC3)c3[nH]c4cc(-c5ccco5)ccc4c3CCN2C1=O)NCCc1ccccn1 | nt | nt | 2.7 | nt | 81.1* | 2.1 | -0.3 | nt
CCNc1nnc(SCC(=O)NC2CCCCCC2)s1 | nt | nt | 2.4 | nt | 6.0 | -0.9 | nt | nt
COc1ccc(Cl)cc1C(=O)O/N=C(\N)c1ccc(Cl)cc1 | 8.9 | -6.8 | -1.0 | -1.0 | 70.5* | 2.9 | 45.3* | 80.6*
Cc1cccc(/C=C2/Sc3ccc(C(=O)NCCCN4CCOCC4)cc3NC2=O)c1 | 5.3 | 114.8* | 0.5 | 7.9 | 52.7* | -1.4 | 1.9 | nt
Cc1cccc(N(Cc2cc(=O)[nH]c3ccccc23)C(=O)CCl)c1 | -16.0 | 104.7* | -6.9 | -2.9 | 100.3* | 23.6 | 100.2* | 56.1*
Cc1cc(/C=C\c2ccc3cc(N(C)C)ccc3[n+]2C)c(C)n1-c1ccccc1 | nt | 87.5* | 24.8 | nt | 100.4* | 23.9 | 92.3* | 8.8
COc1ccc(/C=C(/NC(=O)c2cccc([N+](=O)[O-])c2)C(=O)O)cc1OC | -0.5 | -6.0 | -3.5 | -0.8 | 5.3 | 0.4 | nt | nt
CCCOc1ccc(NC(=O)CC2C(=O)N(CC)C(=S)N2CCCN2CCN(Cc3ccccc3)CC2)cc1 (stereo not drawn) | 13.2 | 25.1 | 3.9 | -0.7 | 81.1* | 2.4 | 46.5* | 65.5*
O=c1ccc(-c2ccc(S(=O)(=O)Nc3cccc(Br)c3)o2)n[nH]1 | -4.0 | 2.0 | -3.9 | 4.0 | 9.1 | 0.2 | nt | nt
CCCCCCN(C(=O)CCCCCN1C(=O)NC(c2cccc([N+](=O)[O-])c2)C(C(=O)OCc2ccccc2)=C1C)C(C(=O)NCCCC)c1ccc(OCC(=O)OC)c(C(=O)OC)c1 (stereo not drawn) | -0.1 | -42.8 | -3.4 | 28.0 | 85.3* | -1.3 | -14.2 | nt
CCOc1ccc(S(=O)(=O)N2CCC(C(=O)OC(C)C(=O)N(C)C3CCCCC3)CC2)cc1 (stereo not drawn) | -8.3 | -6.0 | -1.0 | -0.3 | 26.5 | 0.7 | nt | nt
